Several values for one entry are separate records, joined by “and”; a condition that tells them apart may be missing. Equal entries are not always repeated.
Experiments:
[1] = Area under concentration time curve of compound when administered perorally at a dose of 2 mg/kg to rats; format: ADME, organism-based; set-up: dose 2 mg/kg, route oral; settings: rat, in vivo, po
In short: (§1)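 Male Sprague-Dawley rats (n = 3) and male adult Beagle dogs (n = 4) were fasted overnight. They received either a 2 mg/kg oral gavage dose or a 0.5 mg/kg IV bolus. Blood was drawn into heparin tubes from a femoral arterial cannula (rat) or the jugular vein (dog) at set time points. Plasma was acidified with 0.5 M formate pH 3.0, stored at -70 °C and quantified by LC-MS/MS.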

[2] = biological target: T1, Peroxisome proliferator-activated receptor gamma (Homo sapiens, UniProt P37231); test: Agonist response against human PPAR gamma in transactivation assay; format: functional
T1 sequence (P37231 whole entry): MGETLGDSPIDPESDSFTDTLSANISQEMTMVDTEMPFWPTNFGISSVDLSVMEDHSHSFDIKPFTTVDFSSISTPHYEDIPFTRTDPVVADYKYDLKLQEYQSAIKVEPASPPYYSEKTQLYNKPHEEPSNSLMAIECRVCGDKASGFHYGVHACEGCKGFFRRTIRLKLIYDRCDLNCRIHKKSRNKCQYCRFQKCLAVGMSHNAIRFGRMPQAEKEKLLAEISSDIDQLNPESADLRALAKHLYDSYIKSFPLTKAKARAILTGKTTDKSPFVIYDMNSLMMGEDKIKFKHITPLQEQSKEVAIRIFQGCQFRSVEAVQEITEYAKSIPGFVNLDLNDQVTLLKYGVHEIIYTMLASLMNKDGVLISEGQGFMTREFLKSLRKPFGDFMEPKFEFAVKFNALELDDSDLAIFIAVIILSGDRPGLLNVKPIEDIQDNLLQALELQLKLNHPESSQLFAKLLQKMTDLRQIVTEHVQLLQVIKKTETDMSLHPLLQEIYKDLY

Cricetinae gen. sp. [3] = test: Percentage change in the serum triglyceride upon administration of compound (3 mpk) in hamster; format: functional
In short: (§2)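 Male Golden Syrian hamsters were fed normal rodent chow and dosed orally once daily with compound. Serum total cholesterol and triglyceride were measured and expressed as percent change versus vehicle controls.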

[4] = biological target: T2, Peroxisome proliferator-activated receptor alpha (Homo sapiens, UniProt Q07869); test: Agonist response against human PPAR alpha in transactivation assay
T2 sequence (Q07869 whole entry): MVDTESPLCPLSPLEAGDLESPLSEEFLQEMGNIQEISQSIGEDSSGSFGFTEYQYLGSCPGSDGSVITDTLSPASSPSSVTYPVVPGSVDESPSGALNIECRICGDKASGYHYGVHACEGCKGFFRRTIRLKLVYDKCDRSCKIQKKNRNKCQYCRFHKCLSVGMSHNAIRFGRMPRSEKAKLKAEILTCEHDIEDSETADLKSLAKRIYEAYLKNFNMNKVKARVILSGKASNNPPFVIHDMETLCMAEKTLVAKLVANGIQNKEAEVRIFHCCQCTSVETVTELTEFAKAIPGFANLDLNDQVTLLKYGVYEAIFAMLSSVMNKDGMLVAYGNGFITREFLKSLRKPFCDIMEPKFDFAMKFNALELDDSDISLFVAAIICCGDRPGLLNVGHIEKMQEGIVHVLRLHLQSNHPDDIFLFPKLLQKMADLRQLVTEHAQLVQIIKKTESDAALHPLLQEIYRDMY

Cricetinae gen. sp. [5] = test: Percentage change in the serum cholesterol upon administration of compound (10 mpk) in hamster; format: functional; in short: as §2
Cricetinae gen. sp. [6] = test: Effect (3 mpk) on serum cholesterol in hamster; format: functional
In short: (§3)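 Male Golden Syrian hamsters on normal rodent chow, dosed orally with test compound (9 days per table legend). Serum total cholesterol and triglyceride were measured in mg/dL. Values are group means, expressed as % change versus the vehicle-treated control group.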

Cricetinae gen. sp. [7] = test: Effect (10 mpk) on serum cholesterol in hamster; format: functional; in short: as §3
[8] = Half life when administered intravenously at a dose of 0.5 mg/kg to dogs; format: ADME, organism-based, Canis lupus familiaris; set-up: dose 0.5 mg/kg, route intravenous; settings: dog, in vivo, iv; in short: as §1
Mesocricetus auratus = organism: Mesocricetus auratus; test: Effect (3 mpk) on serum triglyceride in hamster
[9] = Area under concentration time curve of compound when administered perorally at a dose of 2 mg/kg to dogs; format: ADME, organism-based, Canis lupus familiaris; set-up: dose 2 mg/kg, route oral; settings: dog, in vivo, po; in short: as §1
[10] = biological target: T2, Peroxisome proliferator-activated receptor alpha; test: In vitro binding affinity for human PPAR alpha
[11] = Oral bioavailability in dog; format: ADME, organism-based, Canis lupus familiaris; settings: in vivo; in short: as §1
[12] = biological target: T1, Peroxisome proliferator-activated receptor gamma; test: In vitro binding affinity for human PPAR gamma
Cricetinae gen. sp. [13] = test: Percentage change in the serum cholesterol upon administration of compound (3 mpk) in hamster; format: functional; in short: as §2
[14] = Oral bioavailability in rat; format: ADME, organism-based; settings: in vivo; in short: as §1
[15] = Half life when administered intravenously at a dose of 0.5 mg/kg to rats; format: ADME, organism-based; set-up: dose 0.5 mg/kg, route intravenous; settings: rat, in vivo, iv; in short: as §1

Which results are given for `CCCc1cc(C(=O)CC)cc(CCC)c1O[C@H](C(=O)O)c1ccc(C(C)C)cc1`?
AUC [1]: 154 µM·h; EC50 [2]: 150 nM; Change (Cricetinae gen. sp. [3]): -22%; EC50 [4]: 56 nM; Change (Cricetinae gen. sp. [5]): -33% and -29% and -17.5%; Cholesterol level (Cricetinae gen. sp. [6]): 88 mg/dL; Cholesterol level (Cricetinae gen. sp. [7]): 86 mg/dL; Triglyceride level (Cricetinae gen. sp. [7]): 236 mg/dL; half-life [8]: 2.5 h; Triglyceride level (Mesocricetus auratus): 259 mg/dL; AUC [9]: 70.5 µM·h; IC50 [10]: 23 nM; bioavailability [11]: 85%; IC50 [12]: 75 nM; Change (Cricetinae gen. sp. [13]): -32%; bioavailability [14]: 65%; half-life [15]: 6.1 h

Reference: ChEMBL document CHEMBL1140307, “Design and synthesis of alpha-aryloxyphenylacetic acid derivatives: a novel class of PPARalpha/gamma dual agonists with potent antihyperglycemic and lipid modulating activity” (J Med Chem, 2005)
